Reference: ChEMBL document CHEMBL1135402, “New serotonin 5-HT(2A), 5-HT(2B), and 5-HT(2C) receptor antagonists: synthesis, pharmacology, 3D-QSAR, and molecular modeling of (aminoalkyl)benzo and heterocycloalkanones” (J Med Chem, 2002)

Columns and labels:
[1] = biological target: Serotonin receptor 2a and 2c (5HT2A and 5HT2C) (Rattus norvegicus) (UniProt P08909+P14842); assay: Selectivity ratio towards Ki of 5-hydroxytryptamine 2A receptor to 5-hydroxytryptamine 2C receptor; format: protein assay
Chain of Serotonin receptor 2a and 2c (5HT2A and 5HT2C) (Rattus norvegicus) (P08909 whole entry, looked up): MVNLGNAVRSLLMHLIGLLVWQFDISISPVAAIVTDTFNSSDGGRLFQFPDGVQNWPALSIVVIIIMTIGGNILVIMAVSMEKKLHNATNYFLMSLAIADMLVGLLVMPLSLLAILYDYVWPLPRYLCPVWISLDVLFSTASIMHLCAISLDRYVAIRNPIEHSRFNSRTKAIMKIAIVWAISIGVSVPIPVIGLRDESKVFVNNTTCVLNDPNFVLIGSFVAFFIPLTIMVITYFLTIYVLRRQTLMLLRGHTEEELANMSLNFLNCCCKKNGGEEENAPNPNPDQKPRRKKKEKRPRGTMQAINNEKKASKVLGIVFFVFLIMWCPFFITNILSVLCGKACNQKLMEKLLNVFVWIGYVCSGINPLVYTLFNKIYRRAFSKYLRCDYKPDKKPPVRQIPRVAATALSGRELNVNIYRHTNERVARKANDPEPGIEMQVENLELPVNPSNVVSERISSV
Chain of Serotonin receptor 2a and 2c (5HT2A and 5HT2C) (Rattus norvegicus) (P14842 whole entry, looked up): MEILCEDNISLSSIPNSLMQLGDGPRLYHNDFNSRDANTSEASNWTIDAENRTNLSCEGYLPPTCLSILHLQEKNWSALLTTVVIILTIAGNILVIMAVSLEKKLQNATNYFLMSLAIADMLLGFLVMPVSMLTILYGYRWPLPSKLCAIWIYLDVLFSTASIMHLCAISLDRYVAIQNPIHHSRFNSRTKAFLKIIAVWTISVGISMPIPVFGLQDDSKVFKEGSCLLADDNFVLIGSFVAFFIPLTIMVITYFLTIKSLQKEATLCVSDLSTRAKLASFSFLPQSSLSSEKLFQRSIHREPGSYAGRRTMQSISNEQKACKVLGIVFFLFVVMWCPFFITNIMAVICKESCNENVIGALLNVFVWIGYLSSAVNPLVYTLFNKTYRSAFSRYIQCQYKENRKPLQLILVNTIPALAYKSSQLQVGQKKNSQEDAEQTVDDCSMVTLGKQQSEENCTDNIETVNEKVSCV

[2] = biological target: T1, 5-hydroxytryptamine receptor 2A (Rattus norvegicus, UniProt P14842); assay: Negative log concentration of antagonist on 5-hydroxytryptamine 2A receptor in rat thoracic aorta; format: functional, tissue-based; details: read-out: pA2 (converted)
T1 sequence (P14842 whole entry): as the sequence (P14842 whole entry, looked up) above

[3] = biological target: T1, 5-hydroxytryptamine receptor 2A; assay: Inhibitory constant on 5-hydroxytryptamine 2A receptor of Rat frontal cortex; format: tissue-based
[4] = biological target: 5-hydroxytryptamine receptor 2C (Bos taurus); assay: Inhibitory constant was determined on 5-hydroxytryptamine 2C receptor of Bovine choroid plexus
[5] = biological target: T2, 5-hydroxytryptamine receptor 2C (Homo sapiens, UniProt P28335); assay: Inhibitory constant on human 5-hydroxytryptamine 2C receptor transfected in to HeLa cells; format: cell-based
T2 sequence (P28335 whole entry): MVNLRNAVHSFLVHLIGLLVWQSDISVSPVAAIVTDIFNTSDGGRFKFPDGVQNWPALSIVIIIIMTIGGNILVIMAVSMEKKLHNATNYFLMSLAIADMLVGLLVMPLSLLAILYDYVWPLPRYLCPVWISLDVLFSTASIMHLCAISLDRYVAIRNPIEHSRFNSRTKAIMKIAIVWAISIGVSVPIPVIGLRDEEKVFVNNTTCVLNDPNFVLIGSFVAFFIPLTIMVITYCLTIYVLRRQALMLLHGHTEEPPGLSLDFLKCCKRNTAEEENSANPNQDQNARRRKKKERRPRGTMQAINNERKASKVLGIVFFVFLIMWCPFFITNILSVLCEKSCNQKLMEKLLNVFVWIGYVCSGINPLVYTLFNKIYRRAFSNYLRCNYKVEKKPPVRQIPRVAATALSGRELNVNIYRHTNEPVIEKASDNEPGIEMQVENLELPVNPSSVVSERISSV
Method in brief: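 HeLa cells stably expressing cloned human 5-HT2C, grown 24 h in dialyzed FCS; membranes as for human 5-HT2A. [3H]mesulergine (2 nM final) competition, nonspecific with 1 μM mianserine, 1 h at room temperature; GF/B filtration, scintillation counting. Ki via Cheng–Prusoff.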

[6] = biological target: 5-hydroxytryptamine receptor 2A (Homo sapiens, UniProt P28223); assay: Inhibitory constant for human 5-hydroxytryptamine 2A receptor transfected in to CHO cells; format: cell-based
Chain of 5-hydroxytryptamine receptor 2A (Homo sapiens, UniProt P28223) (P28223 whole entry): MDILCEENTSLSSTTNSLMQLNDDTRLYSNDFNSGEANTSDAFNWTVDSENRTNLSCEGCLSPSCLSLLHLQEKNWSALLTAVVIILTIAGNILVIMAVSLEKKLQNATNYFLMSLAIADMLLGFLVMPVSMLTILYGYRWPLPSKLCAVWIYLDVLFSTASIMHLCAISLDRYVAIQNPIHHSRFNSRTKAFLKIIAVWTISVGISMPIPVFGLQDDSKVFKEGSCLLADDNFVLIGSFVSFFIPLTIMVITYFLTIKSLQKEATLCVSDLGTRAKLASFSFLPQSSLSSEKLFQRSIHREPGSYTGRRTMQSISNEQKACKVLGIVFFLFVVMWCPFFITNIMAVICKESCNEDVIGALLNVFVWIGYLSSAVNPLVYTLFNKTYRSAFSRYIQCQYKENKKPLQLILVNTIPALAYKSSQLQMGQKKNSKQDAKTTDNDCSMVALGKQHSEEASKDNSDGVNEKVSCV
Method in brief: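 CHO cells stably expressing cloned human 5-HT2A, grown 24 h in dialyzed FCS before harvest; membranes in 50 mM Tris-HCl pH 7.5. […] Ki from IC50 by Cheng–Prusoff.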

[7] = biological target: T1, 5-hydroxytryptamine receptor 2A; assay: Negative log concentration of antagonistic compound was determined on 5-hydroxytryptamine 2A receptor of Rat thoracic aorta; format: functional, tissue-based; details: read-out: pA2 (converted)
Method in brief: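 Denuded thoracic aorta rings (4 mm) from male Sprague–Dawley rats (250–350 g), 2 g tension in Krebs organ bath; isometric contraction. Sensitized with 10 μM 5-HT, then cumulative 5-HT curves (30 nM–100 μM) alternating with 60 min equilibration; two matching control runs, then antagonist added 20 min before end of equilibration. Single-concentration method: […].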

[8] = biological target: T3, 5-hydroxytryptamine receptor 2B (Rattus norvegicus, UniProt P30994); assay: Negative log concentration of antagonistic compound was determined on 5-hydroxytryptamine 2B receptor of Rat stomach fundus; format: functional, tissue-based; details: read-out: pA2 (converted)
T3 sequence (P30994 whole entry): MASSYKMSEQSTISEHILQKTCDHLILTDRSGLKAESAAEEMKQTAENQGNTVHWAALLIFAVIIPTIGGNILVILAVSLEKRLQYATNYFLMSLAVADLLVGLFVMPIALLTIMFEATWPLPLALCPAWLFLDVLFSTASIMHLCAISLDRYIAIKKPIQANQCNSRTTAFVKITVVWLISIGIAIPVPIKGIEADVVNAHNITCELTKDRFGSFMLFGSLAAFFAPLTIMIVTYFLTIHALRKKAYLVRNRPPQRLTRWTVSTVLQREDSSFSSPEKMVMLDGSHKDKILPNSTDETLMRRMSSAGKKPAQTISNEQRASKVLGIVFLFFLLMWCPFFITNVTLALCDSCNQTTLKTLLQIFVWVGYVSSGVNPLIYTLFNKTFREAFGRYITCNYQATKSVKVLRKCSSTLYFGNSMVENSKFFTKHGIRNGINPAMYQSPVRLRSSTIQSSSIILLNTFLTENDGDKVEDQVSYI
Method in brief: (§1)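 Rat stomach fundus strips equilibrated 1 h under 1 g load; isometric contractions to cumulative 5-HT (0.01 nM–10 μM) in organ bath. Control curves, then antagonist preincubated before test curve; pA2 from EC50 shift at one antagonist concentration, […].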

[9] = biological target: T3, 5-hydroxytryptamine receptor 2B; assay: Antagonistic activity on 5-hydroxytryptamine 2B receptor of Rat stomach fundus;ND is not determined; format: functional, tissue-based; details: read-out: pA2 (converted); method in brief: as §1

SMILES	Ratio [1]	Kb [2]	Ki [3]	other results
COc1ccccc1N1CCN(CC2CC(=O)c3ccccc3C2)CC1 (configuration not stated)	5.5	331 nM		
O=C1CC(CN2CCC(C(=O)c3ccc(F)cc3)CC2)Cc2sccc21 (configuration not stated)		15.1 nM		
COc1ccccc1N1CCN(CCC2CCc3ccccc3C2=O)CC1 (configuration not stated)	5.8	191 nM		
O=C(c1ccc(F)cc1)C1CCN(CCC2CCc3occc3C2=O)CC1 (configuration not stated)	18	26.3 nM	19.5 nM	
O=C1c2ccoc2CCC1CCN1CCN(c2ccccn2)CC1 (configuration not stated)	89	676 nM	355 nM	
O=C1CC(CN2CCN(c3ccccn3)CC2)c2ccccc21 (configuration not stated)	0.027		> 10000 nM	
O=C(c1ccc(F)cc1)C1CCN(CCC2Cc3ccccc3C2=O)CC1 (configuration not stated)		7.59 nM		
COc1ccccc1N1CCN(CCC2CCc3occc3C2=O)CC1 (configuration not stated)	3	501 nM	191 nM	
O=C1CC(CN2CCC(c3noc4cc(F)ccc34)CC2)Cc2sccc21 (racemic) [listing 1 of 2 here]		0.741 nM		Log Ki [4]: -6.69
O=C1CC(CN2CCC(c3noc4cc(F)ccc34)CC2)Cc2sccc21 (racemic) [listing 2 of 2 here]	44			
O=C(CCCN1CCN(CCC2CCc3sccc3C2=O)CC1)c1ccc(F)cc1 (configuration not stated)		148 nM		
O=C(CCCCN1CCN(CC2CC(=O)c3ccoc3C2)CC1)c1ccc(F)cc1 (configuration not stated)	25			
CCc1c(C)[nH]c2c1C(=O)CC(CN1CCN(c3ccccc3OC)CC1)C2 (configuration not stated)	13			
O=C(CCCN1CCN(CCC2Cc3sccc3C2=O)CC1)c1ccc(F)cc1 (configuration not stated)		23.4 nM		
O=C1c2ccsc2CCC1CCN1CCN(c2ccccn2)CC1 (configuration not stated)	9.8	490 nM	174 nM	
O=C1CC(CN2CCC(C(=O)c3ccc(F)cc3)CC2)Cc2[nH]c3ccccc3c21 (configuration not stated)	65			
O=C1CC(CN2CCC(C(=O)c3ccc(F)cc3)CC2)c2ccccc21 (configuration not stated)		7.41 nM		
O=C1CC(CN2CCC(C(=O)c3ccc(F)cc3)CC2)Cc2ccccc21 (configuration not stated)		13.8 nM		
O=C1c2ccoc2CCC1CCN1CCC(c2noc3cc(F)ccc23)CC1 (configuration not stated)	65	0.562 nM	1.07 nM	Ki [5]: 34.7 nM; Ki [6]: 0.724 nM
O=C(CCCN1CCN(CC2CC(=O)c3ccccc3C2)CC1)c1ccc(F)cc1 (configuration not stated)	1780	53.7 nM		Ki [6]: 115 nM
O=C(c1ccc(F)cc1)C1CCN(CCC2Cc3cc(F)ccc3C2=O)CC1 (configuration not stated)	219	7.59 nM		
COc1ccccc1N1CCN(CC2CC(=O)c3ccsc3C2)CC1 (configuration not stated)		1260 nM		
COc1ccccc1N1CCN(CCC2CCc3sccc3C2=O)CC1 (configuration not stated)		112 nM		
O=C(CCCN1CCN(CCC2Cc3cc(F)ccc3C2=O)CC1)c1ccc(F)cc1 (configuration not stated)	36		53.7 nM	
O=C(c1ccc(F)cc1)C1CCN(CCC2CCc3ccccc3C2=O)CC1 (configuration not stated)	29	33.9 nM		
O=C1CC(CN2CCC(c3noc4cc(F)ccc34)CC2)Cc2sccc21 (stereo in doubt; (-)18h)			11.7 nM	

SMILES	Ratio [1]	Kb [2]	Ki [3]	other results
O=C(CCCN1CCN(CC2CC(=O)c3ccccc32)CC1)c1ccc(F)cc1 (configuration not stated)		63.1 nM		
COc1ccccc1N1CCN(CC2CC(=O)c3ccoc3C2)CC1 (configuration not stated)	1		> 10000 nM	
O=C(CCCN1CCN(CCC2Cc3ccccc3C2=O)CC1)c1ccc(F)cc1 (configuration not stated)	50	50.1 nM		Ki [5]: > 10000 nM; Ki [6]: 67.6 nM
CCc1c(C)[nH]c2c1C(=O)C(CCN1CCN(c3ccccc3OC)CC1)CC2 (configuration not stated)	2.5			Kb [7]: 31.6 nM
O=C(CCCN1CCN(CC2CC(=O)c3ccoc3C2)CC1)c1ccc(F)cc1 (configuration not stated)	33			
O=C1c2sccc2CCC1CCN1CCC(c2noc3cc(F)ccc23)CC1 (configuration not stated)	10			
COc1ccccc1N1CCN(CCC2Cc3ccccc3C2=O)CC1 (configuration not stated)	1.5	158 nM	195 nM	
O=C1c2ccsc2CCC1CCN1CCC(c2noc3cc(F)ccc23)CC1 (configuration not stated)		0.135 nM		
O=C(c1ccc(F)cc1)C1CCN(CCC2Cc3sccc3C2=O)CC1 (configuration not stated)		1.2 nM		
O=C(c1ccc(F)cc1)C1CCN(CCC2CCCc3ccccc3C2=O)CC1 (configuration not stated)		178 nM		
O=C1CC(CN2CCC(c3noc4cc(F)ccc34)CC2)Cc2sccc21 (single isomer, unassigned; (+))			11.5 nM	
O=C1CC(CN2CCN(c3ncccn3)CC2)Cc2occc21 (configuration not stated)	1		> 10000 nM	Kb [8]: 977 nM
O=C(c1ccc(F)cc1)C1CCN(CCC2CCc3ccsc3C2=O)CC1 (configuration not stated)	31			Kb [9]: 331 nM
O=C(c1ccc(F)cc1)C1CCN(CCC2CCc3sccc3C2=O)CC1 (configuration not stated)		0.955 nM		
COc1ccccc1N1CCN(CC2CC(=O)c3c([nH]c4ccccc34)C2)CC1 (configuration not stated)	1.9			
O=C(CCCN1CCN(CC2CC(=O)c3ccsc3C2)CC1)c1ccc(F)cc1 (configuration not stated)		16.2 nM		
O=C1CC(CN2CCC(C(=O)c3ccc(F)cc3)CC2)Cc2occc21 (configuration not stated)	616	52.5 nM		
COc1ccccc1N1CCN(CC2CC(=O)c3ccccc32)CC1 (configuration not stated)		617 nM		
CCc1c(C)[nH]c2c1C(=O)CC(CN1CCN(CCCC(=O)c3ccc(F)cc3)CC1)C2 (configuration not stated)	0.26		912 nM	
CCc1c(C)[nH]c2c1C(=O)CC(CN1CCC(c3noc4cc(F)ccc34)CC1)C2 (configuration not stated)	89		4.27 nM	
O=C1CC(CN2CCC(c3noc4cc(F)ccc34)CC2)Cc2occc21 (configuration not stated)	2950	11.2 nM		Ki [5]: 3980 nM
O=C1CC(CN2CCC(c3noc4cc(F)ccc34)CC2)Cc2ccccc21 (configuration not stated)			2.69 nM	
O=C1CC(CN2CCC(c3noc4cc(F)ccc34)CC2)Cc2[nH]c3ccccc3c21 (configuration not stated)	36			Ki [5]: 27.5 nM; Ki [6]: 1.17 nM
O=C1CC(CN2CCN(c3ccccc3)CC2)Cc2occc21 (configuration not stated)	1440			
CCc1c(C)[nH]c2c1C(=O)CC(CN1CCC(C(=O)c3ccc(F)cc3)CC1)C2 (configuration not stated)	4.1		8.71 nM	
O=C(CCCN1CCN(CCC2CCc3ccccc3C2=O)CC1)c1ccc(F)cc1 (configuration not stated)	46	44.7 nM		
